Values after ≈ are worked out from the molar mass of the structure shown. “Also recorded” adds a separate entry of the source.
Assays:
Type in all cases: cell-based
PKCα = PKCα (Homo sapiens, UniProt P17252); test: Immunoblotting to detect PKCα translocation from cytosol to plasma membrane; settings: MDAMB-231, compound at IC50, 30 minutes, cytosolic PKCα normalized to 100%
caspase-3 = test: Caspase-3 activity assay; settings: MDAMB-231, compound at IC50, 24 hours, vs untreated
[1] = test system: MCF-7 breast cancer cells; test: MTT viability assay, MCF-7; settings: Homo sapiens, MCF7, 48 h, read-out: Anticancer activity (IC50 ± SD) MCF-7
caspase-9 = test: Caspase-9 activity assay; settings: MDAMB-231, compound at IC50, 24 hours, vs untreated
MDAMB-231 cells = test: DNA fragmentation
cytochrome c = test: Mitochondrial cyt c release, immunofluorescence; settings: MDAMB-231, compound at IC50, 24 hours
Method in brief: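 Mitochondria were labelled with MitoTracker Red (200 nM, 45 min), and cytochrome c was immunostained with an anti-cyt c antibody followed by FITC anti-mouse secondary (4 h, 37 °C). Coverslips were mounted and examined by fluorescence microscopy for cyt c relocation.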

COc1cc(/C=C/C(=O)CC(=O)/C=C/c2ccc(O)c(OC)c2)ccc1O [Curcumin]
translocation of PKC from cytosol to the plasma membrane (PKCα): 17%±1.9%
increase in caspase-3 activity (caspase-3): 65%
IC50 [1]: 5 ± 0.8 µg/mL (≈ 13.6 µM)
increase in caspase-9 activity (caspase-9): 35%
genomic DNA fragmentation (MDAMB-231 cells; MDAMB-231, compound at IC50, 12 hours, agarose gel): produced distinct DNA fragments; also recorded: showed DNA fragments of different sizes
genomic DNA fragmentation in presence of NAC (MDAMB-231 cells; MDAMB-231 preincubated with NAC (5 mM)): intact gDNA with no visible appearance of DNA fragments
release of cyt c from mitochondria to cytosol (cytochrome c): release of cyt c
